From paper PMC3629979 (Molecular imaging, 2010)

Legend:
U87MG tumor = assay: In vivo NIRF optical imaging of U87MG tumor-bearing nude mice; conditions: for nonspecific tumor targeting / accumulation of unconjugated dye: Cy5.5 and Cy7 data not shown; for tumor to muscle ratio, time course: 1, 2 and 4 hours postinjection, in words; for tumor to muscle ratio, time course / tumor to muscle ratio: 0.5 nmol i.v.; for tumor to muscle ratio: light intensity ratio, 4 hours postinjection, mean ± SD, n = 3
in vivo = conditions: female, athymic nude, mouse, U87MG tumor, iv, 0.5 nmol
[1] = for kidney uptake: 4 hours postinjection, 0.5 nmol i.v., ex vivo imaging, in words; for excretion route: inferred from kidney uptake at 4 hours postinjection
murine integrin β3 = assay: Immunofluorescence colocalization in U87MG tumor sections, murine integrin β3; assay type: in vivo; conditions: 1 nmol i.v., 30 minutes postinjection; frozen tumor sections; one mouse
In short: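 Single female athymic nude mouse with subcutaneous U87MG xenograft (5 × 10⁶ cells, right front flank; tumours 100 to 300 mm³) given 1 nmol Cy5.5-labelled test compound by tail vein. Killed at 30 min, perfused with 20 mL PBS, tumour frozen-sectioned. Sections incubated 1 h at room temperature with hamster antimouse integrin β3 (1:100), then FITC secondary (1:200). Fluorescence microscopy overlay.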

Molecule	nonspecific tumor targeting / accumulation of unconjugated dye (U87MG tumor)	tissue uptake at 4 h (in vivo)	tumor to muscle ratio, time course (U87MG tumor)	tumor to muscle ratio (U87MG tumor)	kidney uptake [1]	excretion route [1]	also measured
CCN1C(=CC=CC=CC=CC2=[N+](CCCCCC(=O)O)c3ccc(S(=O)(=O)O)cc3C2(C)C)C(C)(C)c2cc(S(=O)(=O)[O-])ccc21 [Cy7, reference compound]	relatively high tumor-nonspecific targeting	–	–	–	–	–	–
CC1(C)C(/C=C/C2=C(Oc3ccc(S(=O)(=O)O)cc3)C(=C/C=C3/N(CCCCS(=O)(=O)O)c4ccc(S(=O)(=O)[O-])cc4C3(C)C)/CCC2)=[N+](CCCCCC(=O)O)c2ccc(S(=O)(=O)O)cc21 [IRDye800, reference compound]	only a lower nonspecific tumor accumulation	–	–	–	–	–	–
CC1(C)C(=CC=C2CCCC(C=CC3=[N+](CCCCCC(=O)N[C@@H](CCC(=O)NCCOCCOCCOCCOCCC(=O)NCCCC[C@@H]4NC(=O)[C@@H](Cc5ccccc5)NC(=O)[C@H](CC(=O)O)NC(=O)CNC(=O)[C@H](CCCNC(=N)N)NC4=O)C(=O)NCCOCCOCCOCCOCCC(=O)NCCCC[C@@H]4NC(=O)[C@@H](Cc5ccccc5)NC(=O)[C@H](CC(=O)O)NC(=O)CNC(=O)[C@H](CCCNC(=N)N)NC4=O)c4ccc(S(=O)(=O)O)cc4C3(C)C)=C2Oc2ccc(S(=O)(=O)O)cc2)N(CCCCS(=O)(=O)[O-])c2ccc(S(=O)(=O)O)cc21 [IRDye800-PEG4-RGD2, IRDye800-E[PEG4-c(RGDfK)]2]	–	5.87 ± 1.21 %ID/g	increased tumor to muscle ratios from 1 to 4 hours	4.63 ± 0.28	high kidney uptake	mainly excreted by the renal route	–
CC1(C)C(=CC=C2CCCC(C=CC3=[N+](CCCCCC(=O)N[C@@H](CCC(=O)NCCCC[C@@H]4NC(=O)[C@@H](Cc5ccccc5)NC(=O)[C@H](CC(=O)O)NC(=O)CNC(=O)[C@H](CCCNC(=N)N)NC4=O)C(=O)NCCCC[C@@H]4NC(=O)[C@@H](Cc5ccccc5)NC(=O)[C@H](CC(=O)O)NC(=O)CNC(=O)[C@H](CCCNC(=N)N)NC4=O)c4ccc(S(=O)(=O)O)cc4C3(C)C)=C2Oc2ccc(S(=O)(=O)O)cc2)N(CCCCS(=O)(=O)[O-])c2ccc(S(=O)(=O)O)cc21 [IRDye800-RGD2, IRDye800-E[c(RGDfK)]2]	–	2.71 ± 0.77 %ID/g	increased tumor to muscle ratios from 1 to 4 hours	3.31 ± 0.22	high kidney uptake	mainly excreted by the renal route	–
Cy5.5 [reference compound]	relatively high tumor-nonspecific targeting	–	–	–	–	–	–
Cy5.5-E[PEG4-c(RGDfK)]2 [Cy5.5-PEG4-RGD2]	–	–	–	–	–	–	colocalization with murine integrin β3 (murine integrin β3): good colocalization
